According to ChEMBL document CHEMBL6103596, “Design, Synthesis, and Biological Evaluation of BODIPY-Caged Resiquimod as a Dual-Acting Phototherapeutic” (J Med Chem, 2025):
Blank lines part the entries; values can stand above or below the compound they belong to. Active and inactive are the calls of the source. No cut-off for these calls is given here.

How the values were obtained:
[1] = Photorelease activity of the compound in DMSO-d6 measured after 10 hrs under 660nm 400mW LED light by 1H NMR spectroscopy analysis relative to control; format: ADME
[2] = Thermal stability of compound in DMSO-d6 at 37.5 degree C measured after 1 day by 1H NMR spectroscopy analysis relative to control; format: physicochemical; settings: 24 h
Outline: (§1)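 Compound in DMSO-d6 followed by 1H NMR. Degradation taken from the intensity of three signals (one resiquimod, one BODIPY, and the linkage NH), each relative to the DMSO-d6 internal standard, and the three averaged.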

[3] = Photorelease activity of the compound in aqueous solution at 30 uM measured upto 200 mins under 660nm 400mW LED light by UV-vis spectroscopy analysis; settings: buffer, 3.333 h
[4] = Thermal stability of compound in DMSO-d6 at 37.5 degree C measured after 3 days by 1H NMR spectroscopy analysis relative to control; format: physicochemical; settings: 72 h; time 3 day; outline: as §1
[5] = Photosensitizing ability of the compound assessed as singlet oxygen quantum yield under 600nm monochromatic light irradiation by DPBF based assay relative to control; format: functional
Outline: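 Singlet oxygen generation followed by the decrease in DPBF absorbance under irradiation. DPBF (20–25 μm) used at 5–10-fold excess over compound (2.5–5 μm).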

[6] = Thermal stability of compound in DMSO-d6 at 37.5 degree C measured after 2 days by 1H NMR spectroscopy analysis relative to control; format: physicochemical; settings: 48 h; time 2 day; outline: as §1
[7] = Photorelease activity of the compound in aqueous solution at 30 uM measured upto 200 mins under dark condition by 1H NMR spectroscopy analysis; format: ADME; settings: buffer, 3.333 h
AD293 [8] = assay: Cytotoxicity against human AD293 cells assessed as cell viability at 0.1 to 10 uM incubated for 24 hrs by MTT assay; format: toxicity, cell-based; settings: ad293, 24 h, dose 0.1-10 µM
Outline: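 AD293 cells seeded at 4 × 10^4 cells/well in DMEM with 10% FBS. Next day, compound (100 nM, 1 μM, 10 μM) or vehicle added in serum-free DMEM for 24 h, no irradiation. MTT (5 mg/mL reagent) added for 3 h at 37 °C, formazan dissolved in DMSO, absorbance read at 590 nm. Triplicate wells, four independent experiments.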

[9] = Thermal stability of compound in DMSO-d6 at 37.5 degree C measured before 24 hrs by 1H NMR spectroscopy analysis; format: physicochemical; outline: as §1
[10] = Photophysical property of the compound assessed as fluorescence quantum yield; format: physicochemical
[11] = Photorelease activity of the compound in CH3CN assessed as retention time under 532nm laser light by HPLC analysis; format: physicochemical
[12] = Induction of superoxide anion radical assessed as DMPO-O2 radical adduct formation under light irradiation measured after 10 mins by ESR spectra analysis; format: functional
Outline: (§2)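 ESR spectra recorded with DMPO as spin trap to detect superoxide and/or hydroxyl radical adducts, before and after 10 min irradiation of compound.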

[13] = Drug uptake in human AD293 cells assessed as increase in red fluorescence at 10 uM measured after 40 mins by fluorescence imaging based analysis; format: ADME, cell-based; settings: ad293, 40 min
[14] = Drug uptake in human A549 cells assessed as increase in intracellular fluorescence at 1 uM measured after 40 mins by confocal microscopic analysis; format: ADME, cell-based; settings: a549, 40 min
Outline: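 A549 cells treated with 1 μM compound. Intracellular fluorescence imaged by confocal microscopy (640 nm laser excitation, 650–750 nm band-pass) at 0 and 40 min after treatment.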

[15] = Induction of hydroxyl radical assessed as DMPO-OH radical adduct formation under dark condition measured after 10 mins by ESR spectra analysis; format: functional; outline: as §2
AD293 [16] = assay: Effect on morphological changes in human AD293 cells at 10 uM; format: functional, cell-based
Outline: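 AD293 cells treated with 10 μM compound, followed by LED irradiation or kept unirradiated, then morphology examined by microscopy.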

RAW264.7 [17] = assay: Effect on iNOS mRNA expression in mouse RAW264.7 cells at 100 nM preincubated with NAC followed by compound addition and measured after 30 mins under 650nm LED light irradiation by real-time PCR analysis; format: functional, cell-based
Outline: (§3)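 RAW264.7 cells seeded at 0.3 million per 35 mm dish. Next day, pretreated with 10 mM N-acetyl-cysteine for 30 min, then given 100 nM compound and 650 nm LED light for 30 min. Total RNA taken 24 h later and reverse transcribed with random primers. SYBR real-time PCR run for 40 cycles (95/60/72 °C). Quantities calculated by the Ct method. Results given as fold change, means ± SD.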

RAW264.7 [18] = assay: Effect on TNF-alpha mRNA expression in mouse RAW264.7 cells at 100 nM preincubated with NAC followed by compound addition and measured after 30 mins under 650nm LED light irradiation by real-time PCR analysis; format: functional, cell-based; outline: as §3
[19] = Induction of superoxide anion radical assessed as DMPO-O2 radical adduct formation under dark condition measured after 10 mins by ESR spectra analysis; format: functional; outline: as §2
AD293 [20] = assay: Effect on morphological changes in human AD293 cells stable expressing TLR7 at 10 uM pretreated with N-Acetylcysteine for 30 mins followed by compound addition and measured after 30 mins under LED light irradiation at 650 nm by microscopic analysis; format: functional, cell-based
Outline: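 TLR7-stable AD293 cells seeded at 20,000/well. After 24 h, medium switched to Opti-MEM. 1 h later, 10 mM N-acetyl-cysteine added. 30 min after that, cells given 10 μM compound and exposed to 650 nm LED for 30 min, or shielded from light as control. Cells observed by microscope 24 h after drug treatment.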

[21] = Induction of hydroxyl radical assessed as DMPO-OH radical adduct formation under light irradiation measured after 10 mins by ESR spectra analysis; format: functional; outline: as §2

Activity [1]: ~ 90% | Activity [2]: 7% | Activity [3]: Active | Activity [4]: 15% | Activity [6]: 11% | Activity [7]: Not_active | Activity [9]: Not_active | Activity [10]: 0.482
SMILES: CCOCc1nc2c(NC(=O)OCC3=C4C(C)=CC(/C=C/c5ccc(OCCOCCOCCOC)cc5)=[N+]4[B-](F)(F)n4c(/C=C/c5ccc(OCCOCCOCCOC)cc5)cc(C)c43)nc3ccccc3c2n1CC(C)(C)O
Activity [5]: 0.33% | Activity (AD293 [8]): Non-toxic

Retention_time [11]: 4.15 min | Activity [10]: 0.835
SMILES: CC1=CC(C)=[N+]2C1=C(CO)c1c(C)cc(C)n1[B-]2(F)F
Activity [5]: 7% | Activity (AD293 [8]): Toxic

Drug uptake [13]: Active | Drug uptake [14]: Active
SMILES: COCCOCCOCCOc1ccc(/C=C/C2=[N+]3C(=C(CO)c4c(C)cc(/C=C/c5ccc(OCCOCCOCCOC)cc5)n4[B-]3(C)C)C(C)=C2)cc1
Activity [12]: inactive | Activity [15]: inactive | Activity (AD293 [16]): inactive | Activity (RAW264.7 [17]): inactive | Activity [5]: 2.2% | Activity (RAW264.7 [18]): inactive | Activity [19]: inactive | Activity (AD293 [8]): Non-toxic | Activity (AD293 [20]): Active; Showed Greater Effect Than Compound 3C | Activity [21]: inactive
